Calls of active or inactive are those of the source. The calls are words filed in the database; no cut-off is given here.
Experiments:
HEK293 = experiment: Cytotoxicity against human HEK293 cells assessed as reduction in cell viability measured after 24 hrs by MTT assay; type: cell-based; conditions: HEK293, 24 h
Rattus norvegicus [1] = experiment: Induction of hyperlocomotor activity in restraint stress induced anxiety Wistar rat model assessed as increase in total lines crossed at 2 mg/kg, po measured after 30 mins by open field test; type: functional, organism-based
Procedure, shortened: (§1)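 Restraint stress was applied by immobilization in a plastic restrainer for 2 h/day over 14 days. Rats received 2 mg/kg 30 min before the open field test, six per group. Inner zone time was scored as the anxiety measure and the number of total lines crossed as locomotor activity. Groups were compared with nonstressed vehicle and stressed vehicle groups.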

Rattus norvegicus [2] = experiment: Anxiolytic activity in restraint stress induced anxiety Wistar rat model assessed as decrease in anxiety index at 2 mg/kg, po measured after 30 mins by elevated plus maze test; type: functional, organism-based
Procedure, shortened: (§2)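 Rats were stressed by immobilization in a plastic restrainer for 2 h/day for 14 days. Test compounds were given at 2 mg/kg 30 min before the elevated plus maze, six rats per group. Read-outs were percent open arm entry, percent open arm time and anxiety index (higher index means more anxiety). Groups were compared with nonstressed vehicle and stressed vehicle groups.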

Rattus norvegicus [3] = experiment: Anxiolytic activity in restraint stress induced anxiety Wistar rat model assessed as increase in open arm entry at 2 mg/kg, po measured after 30 mins by elevated plus maze test; type: functional, organism-based; procedure, shortened: as §2
Rattus norvegicus [4] = experiment: Anxiolytic activity in restraint stress induced anxiety Wistar rat model assessed as increase in time spent in open arm at 2 mg/kg, po measured after 30 mins by elevated plus maze test; type: functional, organism-based; procedure, shortened: as §2
Rattus norvegicus [5] = experiment: Anxiolytic activity in restraint stress induced anxiety Wistar rat model assessed as increase in time spent in inner zone at 2 mg/kg, po measured after 30 mins by open field test; type: functional, organism-based; procedure, shortened: as §1
[6] = Effect on locomotor activity in normal Wistar rat assessed as effect on total open arm entry at 2 mg/kg, po measured after 30 mins by elevated plus maze test; conditions: in vivo, 0.5 h
Rattus norvegicus [7] = experiment: Anxiolytic activity in restraint stress induced anxiety Wistar rat model assessed as decrease in time spent in outer zone at 2 mg/kg, po measured after 30 mins by open field test; type: functional, organism-based
Procedure, shortened: (§3)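 Open field test in rats stressed by immobilisation in a plastic restrainer for 2 h/day for 14 days, with non-stressed controls. Animals received 2 mg/kg acutely 30 min before testing, six rats per group. Readouts were inner zone time, outer zone time, total lines crossed (locomotion) and rearing (exploration).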

Rattus norvegicus [8] = experiment: Anxiolytic activity in restraint stress induced anxiety Wistar rat model assessed as decrease in rearing behaviour at 2 mg/kg, po measured after 30 mins by open field test; type: functional, organism-based; procedure, shortened: as §3

## c1ccc(Oc2ccc3c(c2)Cc2ccccc2NC3)cc1
HEK293
  IC50: 4.43 µM

## Clc1ccc2c(c1)NCc1ccc(Oc3ccccc3)cc1C2
HEK293
  IC50: 14.2 µM
Rattus norvegicus [1]
  Activity: Active
Rattus norvegicus [2]
  Activity: Active
Rattus norvegicus [3]
  Activity: Active
Rattus norvegicus [4]
  Activity: Active
Rattus norvegicus [5]
  Activity: Active
[6]
  Activity: Non-Toxic

## COc1ccc2c(c1)Cc1cc3c(cc1NC2)OCO3
HEK293
  IC50: 14.5 µM

## COc1ccc2c(c1)NCc1ccc(Oc3ccccc3)cc1C2
HEK293
  IC50: 2.12 µM

## COc1ccc2c(c1)Cc1ccc(OC)cc1NC2
HEK293
  IC50: 1.09 µM

## COc1ccc2c(c1)Cc1c(F)cccc1NC2
HEK293
  IC50: 0.77 µM

## COc1ccc2c(c1)Cc1cccc(F)c1NC2
HEK293
  IC50: 6.19 µM

## CN1C(=O)CN=C(c2ccccc2)c2cc(Cl)ccc21 [DIAZEPAM]
HEK293
  IC50: 87.9 µM
Rattus norvegicus [1]
  Activity: Active
Rattus norvegicus [2]
  Activity: Active
Rattus norvegicus [3]
  Activity: Active
Rattus norvegicus [4]
  Activity: Active
Rattus norvegicus [5]
  Activity: Active
Rattus norvegicus [7]
  Activity: Active
Rattus norvegicus [8]
  Activity: Active

## COc1ccc2c(c1)Cc1cc(F)ccc1NC2
HEK293
  IC50: 0.16 µM
Rattus norvegicus [1]
  Activity: Active
Rattus norvegicus [2]
  Activity: Active
Rattus norvegicus [3]
  Activity: Active
Rattus norvegicus [4]
  Activity: Active
Rattus norvegicus [5]
  Activity: Active
[6]
  Activity: Non-Toxic

## COc1ccc2c(c1)CCc1ccccc1NC2
HEK293
  IC50: 14.1 µM

## COc1ccc2c(c1)Cc1ccccc1NC2
HEK293
  IC50: 65.7 µM
Rattus norvegicus [1]
  Activity: Active
Rattus norvegicus [2]
  Activity: Active
Rattus norvegicus [3]
  Activity: Active
Rattus norvegicus [4]
  Activity: Active
Rattus norvegicus [5]
  Activity: Active
[6]
  Activity: Non-Toxic

## COc1ccc2c(c1)Cc1ccc(Cl)cc1NC2
HEK293
  IC50: 12.6 µM
Rattus norvegicus [1]
  Activity: Active
Rattus norvegicus [2]
  Activity: Active
Rattus norvegicus [3]
  Activity: Active
Rattus norvegicus [4]
  Activity: Active
Rattus norvegicus [5]
  Activity: Active
[6]
  Activity: Non-Toxic

## COc1ccc2c(c1)Cc1cc(Cl)ccc1NC2
HEK293
  IC50: 2.29 µM

## COc1cc2c(c(OC)c1)CNc1ccccc1C2
HEK293
  IC50: 6.44 µM

## Fc1cccc2c1NCc1ccc(Oc3ccccc3)cc1C2
HEK293
  IC50: 13.7 µM
Rattus norvegicus [1]
  Activity: Active
Rattus norvegicus [2]
  Activity: Active
Rattus norvegicus [3]
  Activity: Active
Rattus norvegicus [4]
  Activity: Active
Rattus norvegicus [5]
  Activity: Active
[6]
  Activity: Non-Toxic
